# Calls of active or inactive are those of the source. No cut-off for these calls is given here.
# Legend:
# NCI/ADR-RES = assay: Growth inhibition of NCI/ADR-RES cells; type: functional; conditions: Homo sapiens
# MDA-MB-231 = assay: Growth inhibition of MDA-MB-231 cells; type: functional; conditions: Homo sapiens
# Hs-578T = assay: Growth inhibition of HS578T cells; type: functional; conditions: Homo sapiens
# MDA-MB-435 = assay: Growth inhibition of MDA-MB-435 cells; type: functional; conditions: Homo sapiens
# BT-549 = assay: Growth inhibition of BT549 cells; type: functional; conditions: Homo sapiens
# T47D = assay: Growth inhibition of T47D cells; type: functional; conditions: Homo sapiens
# MDA-N = assay: Growth inhibition of MDA-N cells; type: functional; conditions: Homo sapiens
# [1] = Cytotoxicity against human T24 cells after 48 hrs by SRB binding assay; type: cell-based; conditions: T-24, 48 h
# CCRF-CEM = assay: Growth inhibition of CCRF-CEM cells; type: functional; conditions: Homo sapiens
# HL-60 [2] = assay: Growth inhibition of HL60 cells; type: functional; conditions: Homo sapiens
# K562 = assay: Growth inhibition of K562 cells; type: functional; conditions: Homo sapiens
# MOLT-4 = assay: Growth inhibition of MOLT4 cells; type: functional; conditions: Homo sapiens
# RPMI-8226 = assay: Growth inhibition of RPMI8226 cells; type: functional; conditions: Homo sapiens
# SR = assay: Growth inhibition of SR cells; type: functional; conditions: Homo sapiens
# A549 = assay: Growth inhibition of A549 cells; type: functional; conditions: Homo sapiens
# EKVX = assay: Growth inhibition of EKVX cells; type: functional; conditions: Homo sapiens
# HOP-92 = assay: Growth inhibition of HOP92 cells; type: functional; conditions: Homo sapiens
# NCI-H226 = assay: Growth inhibition of NCI-H226 cells; type: functional; conditions: Homo sapiens
# NCI-H23 = assay: Growth inhibition of NCI-H23 cells; type: functional; conditions: Homo sapiens
# [3] = Growth inhibition of NCI-H322 cells; type: functional; conditions: Homo sapiens
# NCI-H460 = assay: Growth inhibition of NCI-H460 cells; type: functional; conditions: Homo sapiens
# NCI-H522 = assay: Growth inhibition of NCI-H522 cells; type: functional; conditions: Homo sapiens
# COLO 205 = assay: Growth inhibition of COLO205 cells; type: functional; conditions: Homo sapiens
# HCC 2998 = assay: Growth inhibition of HCC2998 cells; type: functional; conditions: Homo sapiens
# HCT-116 = assay: Growth inhibition of HCT116 cells; type: functional; conditions: Homo sapiens
# HCT-15 = assay: Growth inhibition of HCT15 cells; type: functional; conditions: Homo sapiens
# HT-29 = assay: Growth inhibition of HT29 cells; type: functional; conditions: Homo sapiens
# KM12 = assay: Growth inhibition of KM12 cells; type: functional; conditions: Homo sapiens
# SW-620 = assay: Growth inhibition of SW620 cells; type: functional; conditions: Homo sapiens
# SF-268 = assay: Growth inhibition of SF268 cells; type: functional; conditions: Homo sapiens
# SF-295 = assay: Growth inhibition of SF295 cells; type: functional; conditions: Homo sapiens
# SF-539 = assay: Growth inhibition of SF539 cells; type: functional; conditions: Homo sapiens
# SNB-19 = assay: Growth inhibition of SNB19 cells; type: functional; conditions: Homo sapiens
# SNB-75 = assay: Growth inhibition of SNB75 cells; type: functional; conditions: Homo sapiens
# U-251 = assay: Growth inhibition of U251 cells; type: functional; conditions: Homo sapiens
# [4] = Growth inhibition of LOX IMV1 cells; type: functional; conditions: Homo sapiens
# Malme-3M = assay: Growth inhibition of MALME-3M cells; type: functional; conditions: Homo sapiens
# M14 = assay: Growth inhibition of M14 cells; type: functional; conditions: Homo sapiens
# SK-MEL-2 = assay: Growth inhibition of SK-MEL-2 cells; type: functional; conditions: Homo sapiens
# SK-MEL-28 = assay: Growth inhibition of SK-MEL-28 cells; type: functional; conditions: Homo sapiens
# SK-MEL-5 = assay: Growth inhibition of SK-MEL-5 cells; type: functional; conditions: Homo sapiens
# UACC-257 = assay: Growth inhibition of UACC257 cells; type: functional; conditions: Homo sapiens
# UACC-62 = assay: Growth inhibition of UACC62 cells; type: functional; conditions: Homo sapiens
# IGROV-1 = assay: Growth inhibition of IGROV1 cells; type: functional; conditions: Homo sapiens
# OVCAR-3 = assay: Growth inhibition of OVCAR-3 cells; type: functional; conditions: Homo sapiens
# OVCAR-4 = assay: Growth inhibition of OVCAR4 cells; type: functional; conditions: Homo sapiens
# OVCAR-5 = assay: Growth inhibition of OVCAR5 cells; type: functional; conditions: Homo sapiens
# OVCAR-8 = assay: Growth inhibition of OVCAR8 cells; type: functional; conditions: Homo sapiens
# SK-OV-3 = assay: Growth inhibition of SKOV3 cells; type: functional; conditions: Homo sapiens
# 786-0 = assay: Growth inhibition of 786-0 cells; type: functional; conditions: Homo sapiens
# A498 = assay: Growth inhibition of A498 cells; type: functional; conditions: Homo sapiens
# ACHN = assay: Growth inhibition of ACHN cells; type: functional; conditions: Homo sapiens
# CAKI-1 = assay: Growth inhibition of CAKI1 cells; type: functional; conditions: Homo sapiens
# RXF 393 = assay: Growth inhibition of RXF393 cells; type: functional; conditions: Homo sapiens
# SN12C = assay: Growth inhibition of SN12C cells; type: functional; conditions: Homo sapiens
# TK-10 = assay: Growth inhibition of TK10 cells; type: functional; conditions: Homo sapiens
# UO-31 = assay: Growth inhibition of UO31 cells; type: functional; conditions: Homo sapiens
# PC-3 = assay: Growth inhibition of PC3 cells; type: functional; conditions: Homo sapiens
# DU-145 = assay: Growth inhibition of DU145 cells; type: functional; conditions: Homo sapiens
# MCF7 [5] = assay: Growth inhibition of MCF7 cells; type: functional; conditions: Homo sapiens
# MCF7 [6] = assay: Cytotoxicity against human MCF7 cells after 48 hrs by SRB binding assay; type: functional, cell-based; conditions: MCF7, 48 h
# In short: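 Drug-sensitive MCF-7 cells seeded at ~15% confluency and allowed 24 h recovery. Exposed 48 h to graded concentrations. Survival measured by SRB binding as % decrease versus ethanol-vehicle controls, mean of triplicate wells.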
# [7] = Cytotoxicity against Pgp overexpressing human NCI/ADR cells after 48 hrs by SRB binding assay; type: functional, cell-based; conditions: NCI/ADR-RES
# In short: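 NCI/ADR (Pgp-overexpressing) cells seeded at ~15% confluency and allowed 24 h to attach. Exposed 48 h to graded concentrations, as solubility allowed, without vinblastine. Survival measured by sulforhodamine B binding as % decrease in SRB binding versus ethanol-vehicle controls, mean of three wells per condition.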
# [8] = Cytotoxicity against MRP1 overexpressing human MCF7/VP cells after 48 hrs by SRB binding assay; type: functional, cell-based
# In short: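 MCF-7/VP (MRP1-expressing, Pgp-negative) cells seeded at ~15% confluency and allowed 24 h to attach. Exposed 48 h to graded concentrations without vincristine. Survival measured by SRB binding versus ethanol controls.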
# MCF7 [9] = assay: Growth inhibition of Pgp deficient MCF7 cells expressing MRP1; type: functional, cell-based; conditions: Homo sapiens
# In short: (§1)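 NCI/ADR (Pgp-overexpressing) or MCF-7/VP (MRP1-expressing, Pgp-negative) cells were seeded at about 15% confluency and allowed to attach for 24 h. They were then exposed for 48 h to varying compound concentrations, limited by solubility, without added vinca drug. Survival was read by sulforhodamine B binding against ethanol solvent controls. Each value is the mean of three equally treated wells.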
# [10] = Growth inhibition of NCI/ADR cells expressing Pgp/MRP1; type: functional, cell-based; conditions: Homo sapiens, NCI/ADR-RES; in short: as §1
# [11] = Growth inhibition of Pgp deficient MCF7/VP cells expressing MRP1; type: functional, cell-based; conditions: Homo sapiens; in short: as §1
# HL-60 [12] = assay: Cell cycle arrest in HL60 cells assessed as accumulation in G0/G1 phase at 6 uM; type: functional, Homo sapiens
# In short: (§2)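 HL-60 cells exposed 24 or 48 h to drug or ethanol vehicle. Nuclei prepared by detergent-trypsin method: citrate/sucrose/DMSO buffer, trypsin, then trypsin inhibitor plus RNase A, then propidium iodide with spermine, 30 min at 4 °C. Filtered, resuspended, DNA content measured by flow cytometry. Percentages given for G0/G1, S and G2/M. Mean ± SEM.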
# HL-60 [13] = assay: Cell cycle arrest in HL60 cells assessed as accumulation in S phase at 6 uM; type: functional, Homo sapiens; in short: as §2
# HL-60 [14] = assay: Cell cycle arrest in HL60 cells assessed as accumulation in […] phase at 6 uM; type: functional, Homo sapiens; in short: as §2
# A10 [15] = assay: Induction of microtubule loss in rat A10 cells after 24 hrs; type: functional, cell-based
# In short: (§3)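 Rat A-10 smooth muscle cells were grown to near confluency on glass coverslips and treated for 24 h, with ethanol as control. Microtubules were stained by indirect immunofluorescence using monoclonal anti-β-tubulin and a fluorescein-conjugated anti-mouse IgG, then imaged by confocal laser scanning microscopy.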
# NIH3T3 = assay: Induction of microtubule loss in NIH/3T3 cells after 24 hrs; type: functional, cell-based; conditions: Mus musculus
# MCF7 [16] = assay: Induction of microtubule loss in MCF7 cells after 24 hrs; type: functional, cell-based; conditions: Homo sapiens
# MCF7 [17] = assay: Effect on Waf1 protein expression in MCF7 cells after 24 hrs; type: functional, cell-based; conditions: Homo sapiens
# In short: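 MCF-7 cells exposed 24 h to the indicated concentrations or ethanol control. Cells lysed and protein levels assessed by Western blot. One of two similar experiments.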
# A10 [18] = assay: Induction of microtubule depolymerization in rat A10 cells at 10 uM; type: functional, cell-based; in short: as §3
# A10 [19] = assay: Prevention of paracrystal formation in rat A10 cells at 10 uM; type: functional, cell-based
# Bos taurus = species on record: Bos taurus; assay: Reduction of bovine brain tubulin polymerization
# In short: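 Bovine brain tubulin was purified by three assembly/disassembly cycles followed by ion exchange. Tubulin at 67 μM (2.5 mg/mL) in 1 M glutamate, pH 6.6, with 4% DMSO was preincubated with compound (2–20 μM) or ethanol for 15 min at 0 °C. Then 0.5 mM GTP was added, samples were warmed to 37 °C, and A340 was followed for about 60 min.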
smiles,measurement,setting,value
COc1cc(CCc2cn(Cc3ccccc3)c3nc(N)nc(C)c23)cc(OC)c1OC,GI50,NCI/ADR-RES,145 nM
same,GI50,MDA-MB-231,595 nM
same,GI50,Hs-578T,283 nM
same,GI50,MDA-MB-435,10.1 nM
same,GI50,BT-549,> 1000 nM
same,GI50,T47D,563 nM
same,GI50,MDA-N,< 10 nM
same,IC50,[1],280 nM
same,GI50,CCRF-CEM,58 nM
same,GI50,HL-60 [2],64.7 nM
same,GI50,K562,84.6 nM
same,GI50,MOLT-4,285 nM
same,GI50,RPMI-8226,439 nM
same,GI50,SR,31.4 nM
same,GI50,A549,173 nM
same,GI50,EKVX,424 nM
same,GI50,HOP-92,467 nM
same,GI50,NCI-H226,195 nM
same,GI50,NCI-H23,278 nM
same,GI50,[3],581 nM
same,GI50,NCI-H460,162 nM
same,GI50,NCI-H522,47.7 nM
same,GI50,COLO 205,190 nM
same,GI50,HCC 2998,317 nM
same,GI50,HCT-116,286 nM
same,GI50,HCT-15,127 nM
same,GI50,HT-29,281 nM
same,GI50,KM12,194 nM
same,GI50,SW-620,236 nM
same,GI50,SF-268,669 nM
same,GI50,SF-295,41.8 nM
same,GI50,SF-539,74.5 nM
same,GI50,SNB-19,273 nM
same,GI50,SNB-75,358 nM
same,GI50,U-251,144 nM
same,GI50,[4],250 nM
same,GI50,Malme-3M,283 nM
same,GI50,M14,77 nM
same,GI50,SK-MEL-2,381 nM
same,GI50,SK-MEL-28,> 1000 nM
same,GI50,SK-MEL-5,61.1 nM
same,GI50,UACC-257,80.2 nM
same,GI50,UACC-62,39.9 nM
same,GI50,IGROV-1,61.1 nM
same,GI50,OVCAR-3,28.8 nM
same,GI50,OVCAR-4,821 nM
same,GI50,OVCAR-5,> 1000 nM
same,GI50,OVCAR-8,364 nM
same,GI50,SK-OV-3,506 nM
same,GI50,786-0,254 nM
same,GI50,A498,136 nM
same,GI50,ACHN,728 nM
same,GI50,CAKI-1,366 nM
same,GI50,RXF 393,134 nM
same,GI50,SN12C,537 nM
same,GI50,TK-10,961 nM
same,GI50,UO-31,347 nM
same,GI50,PC-3,47.9 nM
same,GI50,DU-145,224 nM
same,GI50,MCF7 [5],118 nM
same,IC50,MCF7 [6],300 nM
same,IC50,[7],250 nM
same,IC50,[8],250 nM
same,IC50,MCF7 [9],280 nM
same,IC50,[10],350 nM
same,IC50,[11],180 nM
same,Activity,HL-60 [12],80%
same,Activity,HL-60 [13],10.3%
same,Activity,HL-60 [14],9.7%
same,Activity,A10 [15],Dose-dependent effect
same,Activity,NIH3T3,Active
same,Activity,MCF7 [16],Active
same,Activity,MCF7 [17],Active
same,Activity,A10 [18],Active
same,Activity,A10 [19],inactive
same,Activity,Bos taurus,Dose-dependent effect

# From ChEMBL document CHEMBL1145421, “Discovery of novel antitumor antimitotic agents that also reverse tumor resistance” (J Med Chem, 2007)
